Data reported in ChEMBL document CHEMBL1255220, “Synthesis and antitumor effect in vitro and in vivo of substituted 1,3-dihydroindole-2-ones” (J Med Chem, 2010).
Active and inactive are the calls of the source. No cut-off for these calls is given here.

Key:
[1] = tested on: MCF7; assay: Cytotoxicity against human MCF7 cells after 72 hrs by WST-1 assay; format: functional, cell-based
Method in brief: (§1)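 Cells seeded at 3×10³/well; next day serially diluted compound added in triplicate; 72 h at 37 °C, 5% CO₂. Viable cells measured with WST-1 reagent (1 h), absorbance 450 nm minus 690 nm reference. IC50 is mean ± SD of at least two experiments run in triplicate. MCF-7 grown in DMEM, PC3 in RPMI, each with 10% serum.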

[2] = tested on: PC-3; assay: Cytotoxicity against human PC3 cells after 72 hrs by WST-1 assay; format: functional, cell-based; method in brief: as §1
[3] = tested on: PC-3; assay: Antitumor activity against human PC3 cells xenografted in sc dosed NMRI mouse assessed as tumor regression dose; format: functional
Method in brief: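 1e7 PC3 cells (grown in RPMI + 10% FBS) in PBS/Matrigel 1:1 injected sc into female NMRI nude mice or female NIH-RNU nude rats. Compound dosed iv three times per week. Tumour regression dose recorded. Rat effective doses were estimated from mouse xenografts using a 0.5 mouse-to-rat conversion factor.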

[4] = tested on: PC-3; assay: Antitumor activity against human PC3 cells xenografted in sc dosed rat assessed as tumor regression dose; format: functional
[5] = Therapeutic index, ratio of MTD in rat to ED50 for antitumor activity against human PC3 cells xenografted in rat; format: cell-based, PC-3; details: in vivo, read-out: TI
Method in brief: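 PC3 human prostate cancer cells (1e7, grown in RPMI + 10% FBS, suspended in PBS + Matrigel) were implanted sc in female nude rats (NIHRNU-M) or nude mice (NMRI/nude), with iv dosing 3×/week. Rat MTD came from a single iv dose. Effective rat doses were estimated from mouse xenografts using a mouse-to-rat conversion factor of 0.5. Index = rat toxic dose / rat effective dose.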

[6] = Toxicity in iv dosed rat assessed as maximum tolerated dose; details: in vivo
[7] = target: Eukaryotic translation initiation factor 2 subunit 1 (Homo sapiens) (UniProt P05198); assay: Inhibition of eIF2alpha autophosphorylation in human A2780 cells; format: cell-based
Method in brief: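 MCF-7 (DMEM) and A2780 (RPMI 1640) cells, together with sublines made resistant by culture in rising concentrations of the parent oxindole, were treated with compound for 4 and 24 h respectively. Lysates (20 μg protein) separated by SDS-PAGE and blotted onto nitrocellulose. Phospho-eIF2α read by western blot: milk block, primary antibody overnight at 4 °C, HRP secondary antibody.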

[8] = target: Eukaryotic translation initiation factor 2 subunit 1 (Homo sapiens) (UniProt P05198); assay: Induction of eIF2alpha phosphorylation in human MCF7 cells
[9] = AUC in mouse at 5 mg/kg, iv; format: ADME, organism-based; parameters: dose 5 mg/kg, route intravenous; details: plasma
Method in brief: (§2)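 Compound given as single iv dose to mice or rats. Plasma samples prepared by protein precipitation with acetonitrile containing 1 μg/mL internal standard (3:1 v/v). Analysed by UPLC-MS/MS on a C18 reversed-phase column at 40 °C with an acetonitrile–0.05% formic acid gradient. Half-life and AUC (h ng/mL) derived from the plasma levels.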

[10] = Half life in mouse at 5 mg/kg, iv; format: ADME, organism-based; parameters: dose 5 mg/kg, route intravenous; details: in vivo; method in brief: as §2
[11] = Half life in rat at 2.5 mg/kg, iv; format: ADME, organism-based; parameters: dose 2.5 mg/kg, route intravenous; details: in vivo; method in brief: as §2
[12] = AUC in rat at 2.5 mg/kg, iv; format: ADME, organism-based; parameters: dose 2.5 mg/kg, route intravenous; details: plasma; method in brief: as §2

Sequence of Eukaryotic translation initiation factor 2 subunit 1 (Homo sapiens) (P05198 whole entry): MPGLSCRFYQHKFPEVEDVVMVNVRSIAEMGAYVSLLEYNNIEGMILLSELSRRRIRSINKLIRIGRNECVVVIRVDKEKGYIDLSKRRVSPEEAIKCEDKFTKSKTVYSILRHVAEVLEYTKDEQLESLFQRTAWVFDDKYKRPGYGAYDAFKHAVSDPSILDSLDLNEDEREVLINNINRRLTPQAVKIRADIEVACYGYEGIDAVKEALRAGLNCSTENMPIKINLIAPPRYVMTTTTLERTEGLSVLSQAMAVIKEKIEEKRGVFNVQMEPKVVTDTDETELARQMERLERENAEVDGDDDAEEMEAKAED

| SMILES | IC50 ([1]; Homo sapiens, MCF7, 72 h) | IC50 ([2]; Homo sapiens, PC-3, 72 h) | also measured |
| --- | --- | --- | --- |
| COc1ccc2c(c1C)NC(=O)[C@]2(c1ccc(O)cc1)C1CCCCCC1 | 0.48 nM | 2 nM | – |
| COc1ccc2c(c1C)NC(=O)[C@@]2(c1ccc(O)cc1)C1CCCCCC1 | > 1000 nM | > 1000 nM | – |
| O=C1Nc2c(C(F)(F)F)cccc2C1(c1ccc(O)cc1)C1CCCCCC1 (racemic) | 9.7 nM | 91 nM | Activity [3]: 20 mg/kg; Activity [4]: >20 mg/kg; selectivity ratio [5]: 4; MTD [6]: 40 mg/kg |
| O=C1Nc2c(C(F)(F)F)cccc2C1(c1ccc(O)cc1)n1ccnc1 (racemic) | > 1000 nM | > 1000 nM | inhibition [7]: inactive; induction [8]: inactive |
| Cc1cc(C)c2c(c1)C(c1ccc(O)cc1)(c1ccc(F)cc1)C(=O)N2 (racemic) | 40 nM | 209 nM | – |
| Cc1cc(C)c2c(c1)C(c1ccc(O)cc1)(C1CCCCCC1)C(=O)N2 (racemic) | > 1000 nM | > 1000 nM | – |
| Cc1cc(F)cc2c1NC(=O)C2(c1ccc(O)cc1)C1CCCCCC1 (racemic) | > 1000 nM | > 1000 nM | – |
| Cc1ccc2c(c1C)NC(=O)C2(c1ccc(O)cc1)C1CCCCCC1 (racemic) | 19 nM | > 1000 nM | – |
| Cc1c(F)ccc2c1NC(=O)C2(c1ccc(O)cc1)C1CCCCCC1 (racemic) | 20 nM | 30 nM | – |
| Cc1c(Cl)ccc2c1NC(=O)C2(c1ccc(O)cc1)C1CCCCCC1 (racemic) | 51 nM | 150 nM | – |
| Cc1ccc2c(c1Cl)NC(=O)C2(c1ccc(O)cc1)C1CCCCCC1 (racemic) | 2.8 nM | 17 nM | – |
| COc1ccc2c(c1C)NC(=O)C2(c1ccc(O)cc1)C1CCCC1 (racemic) | 1 nM | 111 nM | – |
| COc1ccc2c(c1C)NC(=O)C2(c1ccc(O)cc1)C1CCCCC1 (racemic) | 14 nM | 28 nM | – |
| O=C1Nc2c(ccc(F)c2F)C1(c1ccccc1)c1ccc(O)cc1 (racemic) | 7.1 nM | 8.9 nM | – |
| O=C1Nc2c(ccc(F)c2F)C1(c1ccc(O)cc1)c1ccc(F)cc1 (racemic) | 2.6 nM | 8.6 nM | Activity [3]: 2.5 mg/kg; Activity [4]: <2.5 mg/kg; selectivity ratio [5]: 2; AUC [9]: 1910 ng·h/mL; half-life [10]: 126 min; half-life [11]: 48 min; AUC [12]: 2530 ng·h/mL; MTD [6]: 2.5 mg/kg |
| COc1ccc(C2(c3ccc(O)cc3)C(=O)Nc3c2ccc(F)c3F)cc1 (racemic) | – | – | IC50 ([1]; mcf7): 6.3 nM; IC50 ([2]; pc-3): 2.2 nM |
| Cc1ccc(C2(c3ccc(O)cc3)C(=O)Nc3c2ccc(F)c3F)cc1 (racemic) | 1.7 nM | 0.8 nM | – |
| CCOc1ccc(C2(c3ccc(O)cc3)C(=O)Nc3c2ccc(F)c3F)cc1 (racemic) | 11 nM | 24 nM | – |
| CCCOc1ccc(C2(c3ccc(O)cc3)C(=O)Nc3c2ccc(F)c3F)cc1 (racemic) | 356 nM | > 1000 nM | – |

| SMILES | IC50 ([1]; Homo sapiens, MCF7, 72 h) | IC50 ([2]; Homo sapiens, PC-3, 72 h) | also measured |
| --- | --- | --- | --- |
| CCCCCOc1ccc(C2(c3ccc(O)cc3)C(=O)Nc3c2ccc(F)c3F)cc1 (racemic) | > 1000 nM | > 1000 nM | – |
| COc1ccc(C2(c3cccc(O)c3)C(=O)Nc3c2ccc(F)c3F)cc1 (racemic) | 196 nM | 145 nM | – |
| O=C1Nc2c(ccc(F)c2F)C1(c1ccc(O)cc1)c1ccc(F)c(F)c1 (racemic) | 7.8 nM | 19 nM | – |
| O=C1Nc2c(ccc(F)c2F)C1(c1ccc(O)cc1)c1cccs1 (racemic) | 82 nM | 0.3 nM | AUC [9]: 395 ng·h/mL; half-life [10]: 24 min; half-life [11]: 42 min; AUC [12]: 2630 ng·h/mL |
| O=C1Nc2c(ccc(F)c2F)C1(c1ccncc1)c1ccc(O)cc1 (racemic) | 37 nM | 110 nM | – |
| O=C1Nc2c(ccc(F)c2F)C1(c1ccc(O)cc1)c1cccnc1 (racemic) | 63 nM | > 1000 nM | – |
| CCCC1(c2ccc(O)cc2)C(=O)Nc2c1ccc(F)c2F (racemic) | > 1000 nM | > 1000 nM | – |
| CCCCCC1(c2ccc(O)cc2)C(=O)Nc2c1ccc(F)c2F (racemic) | 96 nM | 1.1 nM | – |
| O=C1Nc2c(ccc(F)c2F)C1(c1ccc(O)cc1)C1CCCC1 (racemic) | 12 nM | 8.2 nM | AUC [9]: 1850 ng·h/mL; half-life [10]: 222 min; half-life [11]: 66 min; AUC [12]: 2400 ng·h/mL |
| O=C1Nc2c(ccc(F)c2F)C1(c1ccc(O)cc1)C1CCCCCCC1 (racemic) | > 1000 nM | > 1000 nM | – |
| O=C1Nc2c(ccc(F)c2F)C1(CC1CCCCC1)c1ccc(O)cc1 (racemic) | 102 nM | > 1000 nM | – |
| O=C1Nc2c(ccc(F)c2F)C1(Cc1ccccc1)c1ccc(O)cc1 (racemic) | > 1000 nM | > 1000 nM | – |
| O=C1Nc2ccccc2C1(c1ccc(O)cc1)c1ccc(F)cc1 (racemic) | 28 nM | > 1000 nM | – |
| O=C1Nc2ccccc2C1(c1ccc(O)cc1)C1CCCCCC1 (racemic) | 247 nM | > 1000 nM | – |
| Cc1cccc2c1NC(=O)C2(c1ccc(O)cc1)C1CCCCCC1 (racemic) | > 1000 nM | > 1000 nM | – |
| COc1ccc(C2(c3ccc(O)cc3)C(=O)Nc3c2ccc(F)c3F)cc1 (stereo in doubt; form 1) | – | – | IC50 ([1]; mcf7): 2.1 nM; IC50 ([2]; pc-3): 2 nM |
| O=C1Nc2c(ccc(F)c2F)C1(c1ccc(O)cc1)C1CCCCC1 (stereo in doubt; form 1) | – | – | IC50 ([1]; mcf7): 18 nM; IC50 ([2]; pc-3): 9.2 nM |
| COc1ccc(C2(c3ccc(O)cc3)C(=O)Nc3c2ccc(F)c3F)cc1 (stereo in doubt; form 2) | – | – | IC50 ([1]; mcf7): > 1000 nM; IC50 ([2]; pc-3): > 1000 nM |
| O=C1Nc2c(ccc(F)c2F)C1(c1ccc(O)cc1)C1CCCCC1 (stereo in doubt; form 2) | – | – | IC50 ([1]; mcf7): > 1000 nM; IC50 ([2]; pc-3): > 1000 nM |
